Source: ChEMBL document CHEMBL2046270, “The cis-4-amino-L-proline residue as a scaffold for the synthesis of cyclic and linear endomorphin-2 analogues” (J Med Chem, 2012)

Experiments:
[1] = biological target: Mu-type opioid receptor (Cavia porcellus) (UniProt P97266); assay: Agonist activity at mu opioid receptor in Hartley guinea pig ileum assessed as inhibition of electrically-stimulated muscle contraction at 1 uM after 3 mins; format: functional, tissue-based
Method in brief: (§1)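 Transmurally stimulated tissue (0.1 Hz; 2.0 ms pulses MVD, 0.4 ms GPI; supramaximal voltage) from male ICR mice (25−30 g) or male Hartley guinea pigs (150−400 g; ileum longitudinal muscle-myenteric plexus), in 37 °C oxygenated Krebs bicarbonate (Mg-free for MVD), tension 0.5 g MVD / 1 g GPI. Agonist in contact 3 min, then washout; percent inhibition of contraction at single concentration.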

[2] = biological target: Kappa-type opioid receptor (Homo sapiens, UniProt P41145); assay: Displacement of [3H]-U69593 from human kappa opioid receptor expressed in CHO cells after 60 mins by scintillation counting; format: cell-based
Method in brief: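 Recombinant CHO cell membranes incubated 60 min at room temperature with 3 nM [3H]U69593 and varying ligand concentrations; nonspecific binding with 10 μM naloxone. Rapid filtration, liquid scintillation counting. Ki by Cheng–Prusoff; four independent experiments, each in duplicate.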

[3] = biological target: Delta-type opioid receptor (Mus musculus) (UniProt P32300); assay: Agonist activity at delta opioid receptor in ICR mouse vas deferens assessed as inhibition of electrically-stimulated muscle contraction at 1 uM after 3 mins; format: functional, tissue-based; method in brief: as §1
[4] = biological target: Delta-type opioid receptor (Homo sapiens, UniProt P41143); assay: Displacement of [3H]-DPDPE from human delta opioid receptor expressed in HN9.10 cells after 3 hrs by scintillation counting; format: cell-based
Method in brief: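 Membranes from transfected HN9.10 cells expressing MOR or DOR, in 50 mM Tris pH 7.4 with bacitracin, bestatin, captopril, PMSF, BSA. 50 μg membrane with 10 concentrations of test compound and 1.0 nM [3H]DAMGO (MOR) or [3H]DPDPE (DOR); nonspecific with 10 μM naloxone. 25 °C, 3 h, duplicate; GF/B filtration, scintillation counting; Ki by Cheng–Prusoff.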

Sequence of Kappa-type opioid receptor (P41145 whole entry): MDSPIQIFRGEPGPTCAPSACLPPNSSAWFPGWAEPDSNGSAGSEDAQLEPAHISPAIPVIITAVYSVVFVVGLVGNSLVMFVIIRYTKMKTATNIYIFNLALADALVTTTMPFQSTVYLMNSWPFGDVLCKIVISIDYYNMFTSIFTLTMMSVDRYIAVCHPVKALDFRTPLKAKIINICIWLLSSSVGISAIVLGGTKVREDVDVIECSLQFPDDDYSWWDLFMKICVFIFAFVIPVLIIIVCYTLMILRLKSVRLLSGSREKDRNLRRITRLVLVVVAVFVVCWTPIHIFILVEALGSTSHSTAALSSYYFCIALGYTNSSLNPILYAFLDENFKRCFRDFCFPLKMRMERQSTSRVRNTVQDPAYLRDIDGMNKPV
Sequence of Delta-type opioid receptor (Mus musculus) (P32300 whole entry): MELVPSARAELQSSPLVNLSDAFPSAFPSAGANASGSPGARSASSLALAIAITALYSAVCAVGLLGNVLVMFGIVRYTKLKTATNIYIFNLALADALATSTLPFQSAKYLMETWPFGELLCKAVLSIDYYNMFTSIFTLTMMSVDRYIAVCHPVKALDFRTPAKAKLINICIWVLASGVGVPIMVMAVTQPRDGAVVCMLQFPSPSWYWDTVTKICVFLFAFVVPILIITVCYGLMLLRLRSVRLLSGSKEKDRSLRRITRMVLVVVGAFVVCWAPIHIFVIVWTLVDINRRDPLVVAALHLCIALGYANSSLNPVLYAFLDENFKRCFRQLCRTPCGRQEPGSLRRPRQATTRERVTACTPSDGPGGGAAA
Sequence of Mu-type opioid receptor (Cavia porcellus) (P97266 whole entry): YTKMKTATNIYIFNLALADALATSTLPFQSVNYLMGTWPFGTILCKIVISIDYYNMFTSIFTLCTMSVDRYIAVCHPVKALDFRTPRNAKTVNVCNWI
Sequence of Delta-type opioid receptor (P41143 whole entry): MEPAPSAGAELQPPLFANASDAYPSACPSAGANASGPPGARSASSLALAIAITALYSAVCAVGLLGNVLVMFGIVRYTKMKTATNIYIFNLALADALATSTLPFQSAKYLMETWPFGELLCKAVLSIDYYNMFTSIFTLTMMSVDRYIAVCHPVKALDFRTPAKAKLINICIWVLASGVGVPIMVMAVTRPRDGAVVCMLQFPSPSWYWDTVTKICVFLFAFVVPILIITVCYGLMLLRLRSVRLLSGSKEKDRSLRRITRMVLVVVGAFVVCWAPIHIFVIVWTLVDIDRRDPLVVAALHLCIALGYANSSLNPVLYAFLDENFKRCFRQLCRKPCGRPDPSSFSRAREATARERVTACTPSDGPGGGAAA

Row | SMILES | inhibition [1] | Ki [2] | inhibition [3] | Ki [4]
1 | Br.N[C@H]1C[C@@H](C(=O)N[C@@H](Cc2ccccc2)C(=O)N[C@@H](Cc2ccccc2)C(=O)O)N(C(=O)[C@@H](N)Cc2ccc(O)cc2)C1 | 0% | Not Active | 3.6% | –
2 | Br.NC(=O)[C@H](Cc1ccccc1)NC(=O)[C@H](Cc1ccccc1)NC(=O)[C@@H]1C[C@H](N)CN1C(=O)[C@@H](N)Cc1ccc(O)cc1 | – | Not Active | 20% | Not Active
3 | N[C@@H](Cc1ccc(O)cc1)C(=O)N1C[C@@H]2C[C@H]1C(=O)N[C@@H](Cc1ccccc1)C(=O)N[C@@H](Cc1ccccc1)C(=O)N2 | 1.4% | Not Active | 0% | Not Active
